For two compounds, IC50, viability and Activity results are on record in ChEMBL document CHEMBL1154126, “Sulforaphane induces cell-cycle arrest and apoptosis in cultured human lung adenocarcinoma LTEP-A2 cells and retards growth of LTEP-A2 xenografts in vivo” (J Nat Prod, 2008).

One assay has as its system OVCAR-3. Kind of assay: Antiproliferative activity against human OVCAR-3 cells. It is filed as functional, cell-based.
Assay [1] can be described thus: Antiproliferative activity against human LTEP-A2 cells assessed as viable cells at 25 uM after 24 hrs by trypan blue exclusion assay. It is filed as functional. Conditions: LTEP-A2, 24 h, read-out: Activity. Put shortly:
(§1)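 Suspension-grown LTEP-A2 cells in RPMI 1640 with 20% heat-inactivated bovine serum, penicillin and streptomycin. Exponentially growing cells were added at 400 000 cells/mL to medium with 6.25–50 µM compound. Trypan blue-excluding cells were counted at 3, 24, 48 and 72 h relative to controls. IC50 was interpolated from 24 h dose-response curves. Three independent experiments, mean ± SD.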

A short description of assay [2]: Antiproliferative activity against human LS 174T cells. It counts as functional, cell-based. The settings on record: LS174T.
The nature of assay [3]: Antiproliferative activity against human LTEP-A2 cells after 24 hrs by trypan blue exclusion assay. It counts as functional, cell-based. Conditions: LTEP-A2, 24 h. Put shortly: as §1
For another assay, the system named is LTEP-A2. Kind of assay: Antiproliferative activity against human LTEP-A2 cells by trypan blue exclusion assay. It counts as functional, cell-based. Put shortly: as §1
Assay [4] can be described thus: Antiproliferative activity against human LTEP-A2 cells assessed as viable cells at 12.5 uM after 24 hrs by trypan blue exclusion assay. The settings on record: LTEP-A2, 24 h, read-out: Activity. It counts as functional. Put shortly:
as §1

The test system of another assay is Jurkat. Kind of assay: Antiproliferative activity against human lymphoblastoid cells using annexin-V FITC and PI staining by flow cytometry.
In a further assay the test system is DU-145. Nature of the assay: Antiproliferative activity against human DU145 cells assessed as viable cells after 24 hrs. The settings on record: DU-145, 24 h.

For the compound `S=C=NCCc1ccccc1` [PHENETHYLISOTHIOCYANATE], the IC50 in the assay on OVCAR-3 stood at 23.2 µM; in assay [2] it was 7 µM; in assay [3], 20 µM. For the same compound, the viability at 25 µM in assay [1] came out at 81%. For the same compound, the Activity result in the assay on LTEP-A2 was “Dose-dependent effect”. Besides, the viability at 12.5 µM in assay [4] came out at 12%.

With `C[S+]([O-])CCCCN=C=S` (stereo not given) [SULFORAPHANE], the IC50 in the assay on Jurkat is 3.8 µM; in assay [2], 95 µM; in assay [3] it was 6.25 µM; with DU-145, 10 µM.
